A selection: hits, their analogues and other compounds. The true share with any hit is near 2.6%.
OXTR potentiate: human OXTR potentiators, primary screen, fluorescence, CHO-OTR cells, Fluo-8 calcium; Oxytocin receptor (Homo sapiens), P30559; Fluo-8 calcium fluorescence, potentiator mode; 0% = oxytocin EC15, 100% = EC100; activation, % at 3 µM; 0.061% of 320,000 active; AID 2445, 2010;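 active = activation above that plate's cutoff, the mean activation of tested compounds plus 3 SD, cut at about 6.6% in these data, passing the limit was not always enough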;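 note: 100% uses oxytocin at 75 nM as the full agonist control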
Target sequence (P30559 whole entry, looked up): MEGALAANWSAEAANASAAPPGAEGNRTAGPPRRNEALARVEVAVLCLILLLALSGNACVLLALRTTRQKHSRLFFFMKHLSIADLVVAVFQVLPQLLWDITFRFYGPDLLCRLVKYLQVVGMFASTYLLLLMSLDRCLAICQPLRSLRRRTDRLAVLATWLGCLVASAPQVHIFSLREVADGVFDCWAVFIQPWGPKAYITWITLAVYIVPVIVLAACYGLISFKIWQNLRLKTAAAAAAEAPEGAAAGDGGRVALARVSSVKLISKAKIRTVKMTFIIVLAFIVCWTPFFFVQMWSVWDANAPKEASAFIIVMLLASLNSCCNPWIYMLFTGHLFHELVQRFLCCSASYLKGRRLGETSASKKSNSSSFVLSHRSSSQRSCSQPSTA
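Assay system: CHO cell line stably expressing human OTR. Reagent: EC15 oxytocin agonist. Dosing: single dose, 3.0 µM nominal final compound concentration. Timing: compound 6 min at room temperature before oxytocin, 100 s read. Signal: kinetic Fluo-8 calcium fluorescence. Controls: oxytocin EC15 low and EC100 high.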
OXTR ag: human OXTR agonists, primary screen, fluorescence, CHO-OTR cells, Fluo-8 calcium; Oxytocin receptor (Homo sapiens), P30559; Fluo-8 calcium fluorescence; normalized: DMSO 0%, oxytocin 100%; 0.32% of 320,000 active; AID 2435, 2010; activation, % at 3 µM;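 active = activation above the mean of all tested compounds plus 3 SD, cutoff set per screening run, cut at about 20% in these data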;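 note: peak over basal fluorescence ratio from a 100 s FLIPR kinetic read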
CHO parental Ca: ATP-evoked calcium signal inhibitors, parental CHO, primary screen, counter-screen for OX1R antagonist project, cell-based, fluorescence, Fluo-8 calcium dye. parental CHO-K1, ATP-induced calcium, Fluo-8 fluorescence. inhibition, % at 5.6 µM. 0.63% of 330,000 active. AID 463079, 2010;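 active = inhibition above that plate's mean sample inhibition plus 3 SD, cut at about 26% in these data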;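 note: 0% = ATP-challenged DMSO wells and 100% = DMSO wells without ATP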
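Assay system: parental CHO cells; Read-out basis: percent inhibition of ATP-evoked calcium rise, normalized to controls; Benchmarks: ATP and no-ATP DMSO wells; Compound dosing: single nominal dose of 5.6 µM per compound; Signal: Fluo-8 calcium dye fluorescence; Also added: ATP as calcium-mobilizing challenge; Repeats: singlicate.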
V1aR counter: agonists of human V1a receptor, primary screen, counter-screen for OXTR agonist project, fluorescence, CHO-V1R cells. Fluo-8 calcium fluorescence, agonist mode; 0% DMSO, 100% 3 nM vasopressin. activation, % at 3 µM. 0.25% of 320,000 active;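 active = activation above the mean activation of all tested compounds plus 3 SD, per screening run, cut at about 20% in these data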;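 note: signal is peak over basal fluorescence ratio across a 100 second FLIPR read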
OX1R antag-1: antagonists of human orexin 1 receptor (OX1R). OX1R-expressing cells, FRET antagonist read-out. inhibition, % at 6.6 µM. 1.8% of 330,000 active. Orexin/Hypocretin receptor type 1 (Homo sapiens), O43613; in the data active = inhibition mostly above about 38%, no sharp cut-off; inactive = mostly below about 40%;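 note: 0% = agonist challenge alone and 100% = reference antagonist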
OX1R antag-2: OX1R (HCRTR1) antagonists, primary screen, fluorescence, CHO/OX1R cells, Fluo-8 calcium, orexin A; Orexin/Hypocretin receptor type 1 (Homo sapiens), O43613; Fluo-8 calcium fluorescence; inhibition, % at 5 µM; 0.43% of 330,000 active;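 active = inhibition above its plate's threshold, mean inhibition of all tested compounds on the plate plus 3 SD, cut at about 37% in these data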;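 note: 0% = orexin A challenge wells and 100% = SB-334867-A antagonist wells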
An asterisk follows results filed as active.

`CCOc1cccc(CNCCO)c1OCc1ccc(Cl)cc1Cl` gave OXTR potentiate -8, OXTR ag 10, CHO parental Ca -14, V1aR counter 9, OX1R antag-1 18 and OX1R antag-2 -24.
CCNc1ccccc(-c2ccc3ccccc3n2)c1=O was read as OXTR potentiate 3, OXTR ag 0, CHO parental Ca -7, V1aR counter 2, OX1R antag-1 19 and OX1R antag-2 -24.
For O=C(Nc1cc(Cl)ccc1-n1cncn1)c1ccc([N+](=O)[O-])o1 the results were OXTR potentiate -1, OXTR ag 0, CHO parental Ca -9, V1aR counter 0, OX1R antag-1 48* and OX1R antag-2 -24.
`Cc1cc(C(=O)N/N=C/C(Cl)=C/c2ccccc2)c(C)o1` gave OXTR potentiate -9, OXTR ag -1, CHO parental Ca -18, V1aR counter 0, OX1R antag-1 14 and OX1R antag-2 -6.
Cc1cc(C)cc(NC(=O)c2ccc(CSc3nnnn3C)cc2)c1 was read as OXTR potentiate -9, OXTR ag -3, CHO parental Ca -9, V1aR counter 1, OX1R antag-1 49* and OX1R antag-2 7.
Cc1ccc(C(=O)N/C(=C\c2ccc(-c3ccc([N+](=O)[O-])cc3)o2)C(=O)NC2CCS(=O)(=O)C2)cc1 (centres undefined) was read as OXTR potentiate -7, OXTR ag 1, CHO parental Ca -12, V1aR counter 2, OX1R antag-1 4 and OX1R antag-2 13.
Screening CC(=O)Nc1ccc(S(=O)(=O)N(Cc2cccnc2)Cc2cc3ccccc3[nH]c2=O)cc1 returned OXTR potentiate -7, OXTR ag 3, CHO parental Ca 2, V1aR counter 5, OX1R antag-1 18 and OX1R antag-2 -1.
Screening Cc1ccc(S(=O)(=O)N2[C@@H](c3ccc(Cl)cc3)C(C(=O)O)=CC[C@H]2c2cccc(Cl)c2)cc1 returned OXTR potentiate -5, OXTR ag 1, CHO parental Ca 9, V1aR counter 0, OX1R antag-1 10 and OX1R antag-2 -21.
For CCN1C(=O)C(CC(=O)Nc2ccccc2Cl)N(NC(=O)c2cccc(F)c2)C1=S (centres undefined) the results were OXTR potentiate -11, OXTR ag 3, CHO parental Ca -6, V1aR counter 7, OX1R antag-1 75* and OX1R antag-2 9.
`CC1CCCC(C)N1C(=O)COC(=O)c1cc(=O)[nH]c2ccccc12` (centres undefined) gave OXTR potentiate -11, OXTR ag 0, CHO parental Ca -8, V1aR counter 1, OX1R antag-1 25 and OX1R antag-2 -13.
For NC(=O)c1ccc(NC(=O)Cc2ccc(S(=O)(=O)N3CCCCC3)cc2)cc1 the results were OXTR potentiate -6, OXTR ag 0, CHO parental Ca -9, V1aR counter 0, OX1R antag-1 4 and OX1R antag-2 4.
For O=C1C2CC=CCC2C(=O)N1c1ccc(N2CCN(c3ccccn3)CC2)c([N+](=O)[O-])c1 (centres undefined) the results were OXTR potentiate -9, OXTR ag 18, CHO parental Ca 46*, V1aR counter 13, OX1R antag-1 42 and OX1R antag-2 27.
Screening CCOc1ccc(-c2c(=O)n(OCC)c3ccccc3[n+]2[O-])cc1 returned OXTR potentiate 4, OXTR ag -1, CHO parental Ca -8, V1aR counter 0, OX1R antag-1 30 and OX1R antag-2 -21.
Screening CCCCNS(=O)(=O)c1ccc2nc(SCC(=O)Nc3sccc3C#N)[nH]c2c1 returned OXTR potentiate -18, OXTR ag 2, CHO parental Ca 47*, V1aR counter 9, OX1R antag-1 76* and OX1R antag-2 54*.
CCCCN(c1nc2ccccc2nc1Cl)S(=O)(=O)c1ccc(C)cc1 was read as OXTR potentiate -17, OXTR ag 0, CHO parental Ca 54*, V1aR counter 0, OX1R antag-1 15 and OX1R antag-2 1.
O=C(CN1CCOCC1)Nc1nc2ccc([N+](=O)[O-])cc2s1 was read as OXTR potentiate 3, OXTR ag 1, CHO parental Ca -13, V1aR counter 3, OX1R antag-1 62* and OX1R antag-2 -40.
Cn1c(=O)c(C(=O)Nc2ncccc2O)c(O)c2ccccc21 was read as OXTR potentiate -12, OXTR ag -3, CHO parental Ca 48*, V1aR counter 0, OX1R antag-1 17 and OX1R antag-2 27.
`CC(C)N1CCC2(CC1)N=C(c1ccc3c(c1)OCO3)CC(c1cc(Cl)ccc1O)N2` (centres undefined) gave OXTR potentiate -22, OXTR ag 2, CHO parental Ca 38, V1aR counter 1, OX1R antag-1 87* and OX1R antag-2 68*.
For Cc1ccccc1C(=O)N1CCC(C(=O)Nc2ccccn2)CC1 the results were OXTR potentiate -10, OXTR ag 0, CHO parental Ca 10, V1aR counter 3, OX1R antag-1 17 and OX1R antag-2 -10.
For CCOC(=O)c1cnc(-n2nc(C)cc2C)nc1NC the results were OXTR potentiate 2, OXTR ag -1, CHO parental Ca -4, V1aR counter 0, OX1R antag-1 7 and OX1R antag-2 -11.
CC(=O)c1ccc(OCCCC(=O)Nc2nnc(C3CC3)s2)cc1 was read as OXTR potentiate -4, OXTR ag 1, CHO parental Ca -13, V1aR counter 2, OX1R antag-1 6 and OX1R antag-2 -33.
`COc1ccccc1N(C)S(=O)(=O)c1ccc(C(=O)NCC2CCCCC2)cc1` gave OXTR potentiate -6, OXTR ag 1, CHO parental Ca -17, V1aR counter 5, OX1R antag-1 6 and OX1R antag-2 1.
For O=C(COc1ccc(F)cc1Cl)Nc1cccc(S(=O)(=O)N2CCCC2)c1 the results were OXTR potentiate -8, OXTR ag 4, CHO parental Ca 30, V1aR counter 8, OX1R antag-1 -1 and OX1R antag-2 47*.
Screening CCOCCCn1c(C)nc2c[n+](CC(=O)c3ccc4ccccc4c3)cc(Br)c21 returned OXTR potentiate -7, OXTR ag 0, CHO parental Ca -19, V1aR counter 0, OX1R antag-1 5 and OX1R antag-2 -19.

Compound activity (PubChem BioAssay)
